Source: ChEMBL document CHEMBL1123365, “Synthesis and opioid antagonist potencies of naltrexamine bivalent ligands with conformationally restricted spacers” (1986)

Legend:
[1] = Ratio of IC50 of compound in presence of ethylketazocine (EK) on the electrically stimulated guinea pig ileal longitudinal muscle (GPI) to that of IC50 of control value; type: functional
How it was run: (§1)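 Guinea pig ileal longitudinal muscle (GPI) strip. Ligand at 5 nM was preincubated with the tissue for 30 min, then an ethylketazocine (κ-selective) concentration-response curve was run. The IC50 ratio is the EK IC50 with antagonist over the control EK IC50 in the same GPI preparation. Relative potency is expressed against the monovalent reference ligand. Mean ± SE, n = 3.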

[2] = Ratio of IC50 of compound in presence of morphine on the electrically stimulated guinea pig ileal longitudinal muscle (GPI) to that of IC50 of control value; type: functional
How it was run: (§2)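 Guinea pig ileal longitudinal muscle (GPI) strip. Each ligand at 5 nM was incubated with the tissue for 30 min before a morphine (μ-selective) concentration-response curve was run. The IC50 ratio is the morphine IC50 with antagonist divided by the control IC50 in the same preparation. Relative potency is the ratio relative to the monovalent reference ligand. Mean ± SE of three determinations.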

[3] = species on record: Cavia porcellus; assay: Compound was tested for its antagonistic activity with morphine on the electrically stimulated guinea pig ileal longitudinal muscle (GPI).; type: functional, Muscle tissue; how it was run: as §2
[4] = species on record: Cavia porcellus; assay: Compound was tested for its antagonistic activity with ethylketazocine (EK) activity on the electrically stimulated guinea pig ileal longitudinal muscle (GPI).; type: functional, Muscle tissue; how it was run: as §1

| Compound | Ratio [1] | Ratio [2] | Relative potency [3] | Relative potency [4] |
| --- | --- | --- | --- | --- |
| O=C(/C=C/C(=O)NCC(=O)NCC(=O)NCC(=O)NCC(=O)NC1CCC2(O)C3Cc4ccc(O)c5c4C2(CCN3CC2CC2)C1O5)NCC(=O)NCC(=O)NCC(=O)NCC(=O)NC1CCC2(O)C3Cc4ccc(O)c5c4C2(CCN3CC2CC2)C1O5 (stereo not given) | 3.3 | 22.7 | 9.9 | 2.2 |
| O=C(/C=C/C(=O)NCC(=O)NCC(=O)NC1CCC2(O)C3Cc4ccc(O)c5c4C2(CCN3CC2CC2)C1O5)NCC(=O)NCC(=O)NC1CCC2(O)C3Cc4ccc(O)c5c4C2(CCN3CC2CC2)C1O5 (stereo not given) | 19.6 | 100 | 43 | 13.1 |
| O=C(/C=C/C(=O)NCC(=O)NC1CCC2(O)C3Cc4ccc(O)c5c4C2(CCN3CC2CC2)C1O5)NCC(=O)NC1CCC2(O)C3Cc4ccc(O)c5c4C2(CCN3CC2CC2)C1O5 (stereo not given) | 6.6 | 8.2 | 3.6 | – |
| O=C(/C=C/C(=O)NC1CCC2(O)C3Cc4ccc(O)c5c4C2(CCN3CC2CC2)C1O5)NC1CCC2(O)C3Cc4ccc(O)c5c4C2(CCN3CC2CC2)C1O5 (stereo not given) | 3.4 | 4.8 | 2.1 | 2.3 |
